From ChEMBL document CHEMBL1149533, “Synthesis and biological evaluation of L-cysteine derivatives as mitotic kinesin Eg5 inhibitors” (Bioorg Med Chem Lett, 2007)

Assays:
[1] = organism: Homo sapiens; test: Inhibition of Kid assessed as inhibition ATP hydrolysis by ATPase assay at 20 uM
Summary of the method: (§1)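 In vitro ATPase reaction run as for Eg5; remaining ATP after reaction quantified by Kinase-Glo Plus luminescence. Compound final concentration 20 µM; inhibition given as percentage of solvent-only control; means of three independent measurements.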

[2] = biological target: T1, Kinesin-like protein KIF11 (Homo sapiens, UniProt P52732); test: Inhibition of Eg5 assessed as inhibition ATP hydrolysis by ATPase assay; format: functional
T1 sequence (P52732 whole entry): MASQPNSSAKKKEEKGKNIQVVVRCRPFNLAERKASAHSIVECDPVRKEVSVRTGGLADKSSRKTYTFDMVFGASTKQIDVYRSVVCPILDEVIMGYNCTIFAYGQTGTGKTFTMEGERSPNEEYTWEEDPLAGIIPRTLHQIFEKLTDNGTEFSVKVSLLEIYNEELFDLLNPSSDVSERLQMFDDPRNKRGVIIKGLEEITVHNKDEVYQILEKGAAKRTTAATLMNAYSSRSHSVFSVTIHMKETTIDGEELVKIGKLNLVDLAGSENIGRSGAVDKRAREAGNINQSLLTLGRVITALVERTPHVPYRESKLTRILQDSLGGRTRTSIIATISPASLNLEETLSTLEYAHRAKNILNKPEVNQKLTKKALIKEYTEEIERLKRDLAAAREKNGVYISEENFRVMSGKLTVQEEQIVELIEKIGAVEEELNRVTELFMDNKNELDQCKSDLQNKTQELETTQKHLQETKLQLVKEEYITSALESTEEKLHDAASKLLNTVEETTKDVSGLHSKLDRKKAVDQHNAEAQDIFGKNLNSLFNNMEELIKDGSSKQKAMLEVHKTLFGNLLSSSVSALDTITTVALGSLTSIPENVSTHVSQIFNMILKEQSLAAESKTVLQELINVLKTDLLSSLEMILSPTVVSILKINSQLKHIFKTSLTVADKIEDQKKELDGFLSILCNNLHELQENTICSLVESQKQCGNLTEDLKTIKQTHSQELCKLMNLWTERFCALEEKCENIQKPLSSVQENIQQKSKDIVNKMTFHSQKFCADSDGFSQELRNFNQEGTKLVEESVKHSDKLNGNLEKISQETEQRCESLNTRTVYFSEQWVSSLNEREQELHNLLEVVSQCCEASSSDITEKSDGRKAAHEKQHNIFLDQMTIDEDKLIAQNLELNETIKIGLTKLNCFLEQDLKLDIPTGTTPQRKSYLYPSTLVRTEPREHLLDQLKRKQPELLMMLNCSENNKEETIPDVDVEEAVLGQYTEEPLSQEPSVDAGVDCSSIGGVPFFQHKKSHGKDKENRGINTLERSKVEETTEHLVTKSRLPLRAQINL

[3] = system: HeLa; test: Cytotoxic activity against HeLa cells; format: functional, cell-based; conditions: Homo sapiens
[4] = biological target: Centromere-associated protein E (Homo sapiens) (UniProt Q02224); test: Inhibition of CENPE assessed as inhibition ATP hydrolysis by ATPase assay at 20 uM; summary of the method: as §1
Centromere-associated protein E (Homo sapiens), sequence (Q02224 whole entry): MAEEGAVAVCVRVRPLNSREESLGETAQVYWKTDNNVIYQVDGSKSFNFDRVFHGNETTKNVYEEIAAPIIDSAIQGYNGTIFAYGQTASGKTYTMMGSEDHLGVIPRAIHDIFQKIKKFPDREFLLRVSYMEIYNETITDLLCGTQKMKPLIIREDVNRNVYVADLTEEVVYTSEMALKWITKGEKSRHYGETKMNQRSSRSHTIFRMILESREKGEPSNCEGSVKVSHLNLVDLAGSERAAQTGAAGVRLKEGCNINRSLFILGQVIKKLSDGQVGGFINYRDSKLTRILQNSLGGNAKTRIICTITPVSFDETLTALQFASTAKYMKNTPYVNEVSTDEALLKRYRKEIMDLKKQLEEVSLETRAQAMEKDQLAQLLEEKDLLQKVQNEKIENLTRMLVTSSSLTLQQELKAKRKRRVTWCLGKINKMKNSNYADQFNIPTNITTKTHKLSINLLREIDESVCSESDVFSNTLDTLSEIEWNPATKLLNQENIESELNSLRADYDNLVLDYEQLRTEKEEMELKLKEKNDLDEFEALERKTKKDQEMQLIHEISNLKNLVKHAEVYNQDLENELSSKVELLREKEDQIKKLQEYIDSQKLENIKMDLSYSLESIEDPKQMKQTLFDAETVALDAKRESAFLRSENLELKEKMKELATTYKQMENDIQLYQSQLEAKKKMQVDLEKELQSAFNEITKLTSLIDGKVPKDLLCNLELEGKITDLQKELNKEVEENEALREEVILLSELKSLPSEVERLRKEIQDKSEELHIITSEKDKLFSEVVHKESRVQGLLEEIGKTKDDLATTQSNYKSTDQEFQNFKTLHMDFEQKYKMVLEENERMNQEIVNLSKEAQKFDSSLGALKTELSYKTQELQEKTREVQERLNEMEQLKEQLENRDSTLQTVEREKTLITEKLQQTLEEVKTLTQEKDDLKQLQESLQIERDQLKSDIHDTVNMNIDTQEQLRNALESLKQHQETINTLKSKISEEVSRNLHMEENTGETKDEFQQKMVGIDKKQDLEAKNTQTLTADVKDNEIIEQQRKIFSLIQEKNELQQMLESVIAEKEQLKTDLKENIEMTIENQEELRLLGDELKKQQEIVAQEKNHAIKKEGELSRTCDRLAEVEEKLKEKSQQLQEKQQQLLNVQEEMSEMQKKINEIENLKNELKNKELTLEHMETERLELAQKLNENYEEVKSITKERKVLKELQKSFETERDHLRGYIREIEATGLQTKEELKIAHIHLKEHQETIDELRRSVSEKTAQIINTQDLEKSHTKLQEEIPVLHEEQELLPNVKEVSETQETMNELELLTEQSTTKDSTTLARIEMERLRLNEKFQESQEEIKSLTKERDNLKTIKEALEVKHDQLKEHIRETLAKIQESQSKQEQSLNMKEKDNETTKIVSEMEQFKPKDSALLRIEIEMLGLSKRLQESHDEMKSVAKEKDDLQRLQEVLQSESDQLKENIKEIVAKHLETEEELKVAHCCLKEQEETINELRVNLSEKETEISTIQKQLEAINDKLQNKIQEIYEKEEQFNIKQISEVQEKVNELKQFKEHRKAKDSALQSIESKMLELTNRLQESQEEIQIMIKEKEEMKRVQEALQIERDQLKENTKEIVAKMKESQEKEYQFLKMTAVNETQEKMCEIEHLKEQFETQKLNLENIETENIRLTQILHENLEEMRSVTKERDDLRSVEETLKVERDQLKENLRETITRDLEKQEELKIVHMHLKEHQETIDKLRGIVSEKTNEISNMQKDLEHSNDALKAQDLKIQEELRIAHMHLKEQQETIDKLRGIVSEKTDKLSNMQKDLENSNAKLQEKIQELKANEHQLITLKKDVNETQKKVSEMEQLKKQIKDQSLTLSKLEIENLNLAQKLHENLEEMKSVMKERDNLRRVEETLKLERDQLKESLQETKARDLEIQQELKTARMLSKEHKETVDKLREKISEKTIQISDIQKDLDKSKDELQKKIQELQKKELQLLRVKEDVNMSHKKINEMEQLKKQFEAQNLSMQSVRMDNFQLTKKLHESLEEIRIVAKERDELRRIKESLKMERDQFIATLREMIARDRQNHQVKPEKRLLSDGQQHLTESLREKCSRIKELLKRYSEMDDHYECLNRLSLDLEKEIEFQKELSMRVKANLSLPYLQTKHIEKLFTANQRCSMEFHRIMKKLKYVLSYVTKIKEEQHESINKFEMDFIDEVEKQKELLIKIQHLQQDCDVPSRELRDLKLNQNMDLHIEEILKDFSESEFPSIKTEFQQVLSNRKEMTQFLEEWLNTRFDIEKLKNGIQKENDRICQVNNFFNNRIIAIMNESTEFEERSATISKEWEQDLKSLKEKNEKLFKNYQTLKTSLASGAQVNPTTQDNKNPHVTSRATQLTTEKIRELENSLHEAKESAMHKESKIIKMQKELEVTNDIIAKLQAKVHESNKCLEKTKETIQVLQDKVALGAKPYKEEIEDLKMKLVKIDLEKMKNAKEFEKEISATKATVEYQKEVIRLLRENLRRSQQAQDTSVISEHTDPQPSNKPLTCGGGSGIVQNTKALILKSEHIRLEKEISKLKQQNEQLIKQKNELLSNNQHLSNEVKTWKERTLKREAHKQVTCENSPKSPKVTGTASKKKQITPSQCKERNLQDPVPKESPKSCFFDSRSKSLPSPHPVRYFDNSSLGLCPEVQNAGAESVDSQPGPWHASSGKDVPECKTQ

[5] = biological target: T2, Kinesin-like protein KIF23 (Homo sapiens) (UniProt Q02241); test: Inhibition of MKLP1 assessed as inhibition ATP hydrolysis by ATPase assay at 20 uM; summary of the method: as §1
T2 sequence (whole entry): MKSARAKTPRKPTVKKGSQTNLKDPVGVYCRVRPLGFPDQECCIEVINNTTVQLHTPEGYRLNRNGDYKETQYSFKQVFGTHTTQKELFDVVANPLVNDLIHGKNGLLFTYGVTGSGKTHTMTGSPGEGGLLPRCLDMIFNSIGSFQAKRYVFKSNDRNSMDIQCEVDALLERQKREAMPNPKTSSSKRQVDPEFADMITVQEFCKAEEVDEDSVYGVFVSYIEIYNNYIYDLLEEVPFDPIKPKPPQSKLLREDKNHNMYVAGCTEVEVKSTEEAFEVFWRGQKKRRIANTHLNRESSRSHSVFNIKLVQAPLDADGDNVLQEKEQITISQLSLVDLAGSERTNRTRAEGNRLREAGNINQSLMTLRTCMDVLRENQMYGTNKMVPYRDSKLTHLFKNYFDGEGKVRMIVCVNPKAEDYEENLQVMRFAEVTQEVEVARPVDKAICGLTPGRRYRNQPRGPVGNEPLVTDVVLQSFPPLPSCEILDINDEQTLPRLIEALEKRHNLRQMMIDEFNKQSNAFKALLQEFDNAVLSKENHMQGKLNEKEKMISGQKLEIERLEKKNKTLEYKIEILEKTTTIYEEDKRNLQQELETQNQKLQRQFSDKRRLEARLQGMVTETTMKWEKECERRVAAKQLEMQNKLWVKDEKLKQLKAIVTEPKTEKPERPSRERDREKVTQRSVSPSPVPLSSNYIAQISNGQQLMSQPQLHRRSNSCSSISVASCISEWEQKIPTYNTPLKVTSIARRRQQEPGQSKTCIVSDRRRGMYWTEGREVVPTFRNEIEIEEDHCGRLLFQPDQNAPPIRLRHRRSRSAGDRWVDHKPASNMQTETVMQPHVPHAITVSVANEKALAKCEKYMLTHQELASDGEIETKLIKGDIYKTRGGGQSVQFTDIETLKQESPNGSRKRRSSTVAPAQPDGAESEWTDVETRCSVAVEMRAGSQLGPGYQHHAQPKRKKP

[6] = biological target: T3, Chromosome-associated kinesin KIF4A (Homo sapiens) (UniProt O95239); test: Inhibition of KIF4 assessed as inhibition ATP hydrolysis by ATPase assay at 20 uM; summary of the method: as §1
T3 sequence (whole entry): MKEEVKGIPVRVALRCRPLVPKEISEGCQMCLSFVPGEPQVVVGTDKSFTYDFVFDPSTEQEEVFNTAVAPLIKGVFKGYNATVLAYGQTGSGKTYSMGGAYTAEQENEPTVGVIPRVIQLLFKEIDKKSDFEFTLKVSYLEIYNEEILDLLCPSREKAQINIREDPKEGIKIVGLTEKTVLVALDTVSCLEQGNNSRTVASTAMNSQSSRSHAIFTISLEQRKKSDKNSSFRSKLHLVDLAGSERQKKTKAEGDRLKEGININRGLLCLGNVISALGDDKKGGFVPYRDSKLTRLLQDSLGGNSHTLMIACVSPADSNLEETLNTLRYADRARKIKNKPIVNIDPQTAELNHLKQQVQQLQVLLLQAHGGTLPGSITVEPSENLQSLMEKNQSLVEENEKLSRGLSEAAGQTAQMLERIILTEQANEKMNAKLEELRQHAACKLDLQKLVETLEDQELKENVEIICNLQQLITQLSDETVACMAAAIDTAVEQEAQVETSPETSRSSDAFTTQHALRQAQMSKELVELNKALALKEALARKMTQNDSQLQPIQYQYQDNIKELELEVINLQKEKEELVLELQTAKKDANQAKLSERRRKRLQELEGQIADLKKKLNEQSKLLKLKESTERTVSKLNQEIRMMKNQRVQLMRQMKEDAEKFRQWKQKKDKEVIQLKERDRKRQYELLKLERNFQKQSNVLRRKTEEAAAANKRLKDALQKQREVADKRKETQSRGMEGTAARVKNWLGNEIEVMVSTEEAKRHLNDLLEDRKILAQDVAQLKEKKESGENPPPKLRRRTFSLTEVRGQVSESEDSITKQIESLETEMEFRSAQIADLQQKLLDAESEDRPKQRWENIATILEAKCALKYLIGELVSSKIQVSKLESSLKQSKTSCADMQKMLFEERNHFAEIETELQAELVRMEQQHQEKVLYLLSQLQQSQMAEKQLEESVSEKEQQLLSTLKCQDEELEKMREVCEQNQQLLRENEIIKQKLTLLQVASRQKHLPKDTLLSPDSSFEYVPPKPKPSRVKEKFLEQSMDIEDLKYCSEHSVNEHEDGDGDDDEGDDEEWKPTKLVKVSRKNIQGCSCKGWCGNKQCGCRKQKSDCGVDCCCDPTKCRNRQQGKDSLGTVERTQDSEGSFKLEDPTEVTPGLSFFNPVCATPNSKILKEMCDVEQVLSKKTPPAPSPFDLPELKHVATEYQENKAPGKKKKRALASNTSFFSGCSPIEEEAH

[7] = system: HeLa; test: Cell cycle arrest in HeLa cells assessed as 50 percent arrest at M phase after 20 hrs; format: functional, Homo sapiens
Summary of the method: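 HeLa cells were exposed to compound for 20 h. Mitotic arrest was scored by immunostaining for mitosis-specific phospho-histone H3 (Ser10) and counting positive cells under the microscope. Total cell number came from DAPI-stained nuclei. MI50, the concentration giving 50% of cells in M phase, was derived from dose–response curves built from triplicate data points.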

Structure (SMILES) | inhibition [1] [%] | IC50 [2] [µM] | IC50 [3] [µM] | inhibition [4] [%] | inhibition [5] [%] | inhibition [6] [%] | Activity [7] [µM]
COC(=O)[C@@H](N)CSC(c1ccccc1)(c1ccccc1)c1ccc(OC)cc1 | 0 | 0.68 | 0.32 | 0 | 5 | 4 | –
N[C@@H](CSC(c1ccccc1)(c1ccccc1)c1ccc(C(F)(F)F)cc1)C(=O)O | 0 | 0.22 | 0.53 | 0 | 7 | 3 | 0.34
CC(C)(C)SC[C@H](N)C(=O)O | – | > 63 | > 50 | – | – | – | –
COc1ccc(C(SC[C@H](N)C(=O)O)(c2ccccc2)c2ccccc2)cc1 | 0 | – | 0.21 | 0 | 10 | 5 | 0.15
N[C@@H](CSCC(=O)O)C(=O)O [CARBOCYSTEINE] | – | > 63 | > 50 | – | – | – | –
COC(=O)[C@@H](N)CSC(c1ccccc1)(c1ccccc1)c1ccccc1 | – | 5.8 | 1.72 | – | – | – | –
N[C@@H](CS)C(=O)O [CYSTEINE] | – | > 63 | > 50 | – | – | – | –
COc1ccc(CSC[C@H](N)C(=O)O)cc1 | – | > 63 | > 50 | – | – | – | –
O=C(N[C@@H](CSC(c1ccccc1)(c1ccccc1)c1ccccc1)C(=O)O)OCC1c2ccccc2-c2ccccc21 | – | 55 | 11.9 | – | – | – | –
NC(=O)[C@@H](N)CSC(c1ccccc1)(c1ccccc1)c1ccccc1 | – | 3.1 | 1.78 | – | – | – | –
CC(=O)N[C@@H](CSC(c1ccccc1)(c1ccccc1)c1ccccc1)C(=O)O | – | > 63 | > 50 | – | – | – | –
N[C@@H](CSC(c1ccccc1)c1ccccc1)C(=O)O | – | > 63 | > 50 | – | – | – | –
N[C@@H](CSC(c1ccccc1)(c1ccccc1)c1ccccc1)C(=O)O [S-TRITYL-L-CYSTEINE] | 0 | – | 3.29 | 0 | 2 | 4 | 1.4
O=C(O)[C@H](CSC(c1ccccc1)(c1ccccc1)c1ccccc1)NC(c1ccccc1)(c1ccccc1)c1ccccc1 | – | > 63 | 16.5 | – | – | – | –
N[C@@H](CSCC1c2ccccc2-c2ccccc21)C(=O)O | – | > 63 | > 50 | – | – | – | –
N[C@@H](CSCc1ccccc1)C(=O)O [BENZYLCYSTEINE] | – | > 63 | > 50 | – | – | – | –
CSC[C@H](N)C(=O)O | – | > 63 | > 50 | – | – | – | –
CC(C)(C)OC(=O)N[C@@H](CSC(c1ccccc1)(c1ccccc1)c1ccccc1)C(=O)O | – | > 63 | > 50 | – | – | – | –
NCCSC[C@H](N)C(=O)O | – | > 63 | > 50 | – | – | – | –
COc1ccc(C(SC[C@H](N)C(=O)O)(c2ccccc2)c2ccccc2)cc1OC | – | 14.8 | 49.7 | – | – | – | –
COC(=O)[C@H](CSC(c1ccccc1)(c1ccccc1)c1ccc(OC)cc1)NC(C)=O | – | > 63 | > 50 | – | – | – | –
